Drawing on ChEMBL document CHEMBL1152244, “Proteochemometrics analysis of substrate interactions with dengue virus NS3 proteases” (Bioorg Med Chem, 2008), this text covers Km and kcat for 14 molecules.

Test [1] has as its system dengue virus type 1. Kind of test: Activity of dengue virus 1 recombinant NS3 protease expressed in Escherichia coli C41(DE3) by fluorogenic assay. The method in brief:
(§1)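 NS2B(H)-NS3pro from inclusion bodies, Ni-chelate and gel filtration purified under 8 M urea, refolded by dialysis. Internally quenched Abz–RRRR-XXXX–nY–NH2 peptides, 1–100 µM (12 points), enzyme 150–200 nM, 50 mM Tris–HCl pH 9.0, 20% glycerol, 37 °C. Cleavage read as fluorescence, ex 320/em 420 nm. Initial rates fitted to give Km and kcat, averaged over ≥3 independent measurements.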

The subject of test [2] is dengue virus type 2. The test is described as follows: Activity of dengue virus 2 recombinant NS3 protease expressed in Escherichia coli C41(DE3) by fluorogenic assay. The method in brief:
as §1

Test [3] concerns dengue virus type 3. The test is described as follows: Activity of dengue virus 3 recombinant NS3 protease expressed in Escherichia coli C41(DE3) by fluorogenic assay. The method in brief: as §1
Test [4] deals with dengue virus type 4. The test is described as follows: Activity of dengue virus 4 recombinant NS3 protease expressed in Escherichia coli C41(DE3) by fluorogenic assay. The method in brief:
as §1

Non-standard residues stand in square brackets, D forms with d. Residues, ends and D or L forms follow the SMILES beside them. Tyr(3-NO2) = N[C@@H](Cc1ccc(O)c([N+](=O)[O-])c1)C(=O)O; 2Abz = Nc1ccccc1C(=O)O

In the case of `C[C@H](NC(=O)c1ccccc1N)C(=O)N[C@@H](CC(N)=O)C(=O)NCC(=O)N[C@@H](Cc1cnc[nH]1)C(=O)N[C@@H](Cc1ccc(O)c([N+](=O)[O-])c1)C(N)=O` (H-[2Abz]ANGH[Tyr(3-NO2)]-NH2), the Km (as a rule, the substrate concentration at which the rate is half of its maximum) was found to be 22.3 µM in test [1], 7.02 µM in test [2], 31.4 µM in test [3] and 10.8 µM in test [4]. The kcat (as a rule, the maximal rate divided by the concentration of active sites) is 0.031 s⁻¹ in test [1], 0.0015 s⁻¹ in test [2], 0.0102 s⁻¹ in test [3] and 0.0595 s⁻¹ in test [4].
For the molecule `C[C@H](NC(=O)c1ccccc1N)C(=O)N1CCC[C@H]1C(=O)N[C@@H](CS)C(=O)N[C@@H](CC(N)=O)C(=O)N[C@@H](Cc1ccc(O)c([N+](=O)[O-])c1)C(N)=O` (H-[2Abz]APCN[Tyr(3-NO2)]-NH2), the Michaelis-Menten constant (Km) is 11.4 µM in test [1], 5.41 µM in test [2], 3.87 µM in test [3] and 4.94 µM in test [4]. Also, the kcat was determined as 0.0397 s⁻¹ in test [1], 0.004 s⁻¹ in test [2], 0.0112 s⁻¹ in test [3] and 0.0477 s⁻¹ in test [4].
Consider `C[C@@H](O)[C@H](NC(=O)[C@H](Cc1c[nH]c2ccccc12)NC(=O)[C@H](CC(N)=O)NC(=O)c1ccccc1N)C(=O)N[C@@H](CC(N)=O)C(=O)N[C@@H](Cc1ccc(O)c([N+](=O)[O-])c1)C(N)=O` (H-[2Abz]NWTN[Tyr(3-NO2)]-NH2), for which the Km was 13.7 µM in test [1], 6.02 µM in test [2], 9.37 µM in test [3] and 10.4 µM in test [4]. The kcat in test [1] came out at 0.0145 s⁻¹; in test [2], 0.005 s⁻¹; in test [3] it was 0.0065 s⁻¹; in test [4], 0.0378 s⁻¹.
For the molecule `CSCC[C@H](NC(=O)CNC(=O)[C@H](C)NC(=O)[C@H](CO)NC(=O)c1ccccc1N)C(=O)N[C@@H](Cc1ccc(O)c([N+](=O)[O-])c1)C(N)=O` (H-[2Abz]SAGM[Tyr(3-NO2)]-NH2), the Km came to 25.5 µM in test [1], 3.44 µM in test [2], 24.9 µM in test [3] and 22.7 µM in test [4]. Besides, the turnover number (kcat) in test [1] is 0.166 s⁻¹; in test [2] it was 0.031 s⁻¹; in test [3], 0.0557 s⁻¹; in test [4] it was 0.282 s⁻¹.
With `CC(C)C[C@H](NC(=O)[C@@H]1CCCN1C(=O)[C@H](Cc1c[nH]c2ccccc12)NC(=O)[C@H](CO)NC(=O)c1ccccc1N)C(=O)N[C@@H](Cc1ccc(O)c([N+](=O)[O-])c1)C(N)=O` (H-[2Abz]SWPL[Tyr(3-NO2)]-NH2), the Km in test [1] was 12.6 µM; in test [2] it was 5.54 µM; in test [3], 12 µM; in test [4], 7.18 µM. Besides, the kcat stood at 0.0323 s⁻¹ in test [1], 0.0105 s⁻¹ in test [2], 0.0148 s⁻¹ in test [3] and 0.0668 s⁻¹ in test [4].
On to `C[C@@H](O)[C@H](NC(=O)CNC(=O)CNC(=O)c1ccccc1N)C(=O)N[C@@H](CC(=O)O)C(=O)N[C@@H](Cc1ccc(O)c([N+](=O)[O-])c1)C(N)=O` (H-[2Abz]GGTD[Tyr(3-NO2)]-NH2), for which the Km in test [1] stood at 49.7 µM; in test [2] it was 12.9 µM; in test [3] it was 18.6 µM; in test [4], 12.2 µM. Moreover, the kcat was determined as 0.0715 s⁻¹ in test [1], 0.00717 s⁻¹ in test [2], 0.0247 s⁻¹ in test [3] and 0.0585 s⁻¹ in test [4].
Take `CSCC[C@H](NC(=O)CNC(=O)[C@H](C)NC(=O)[C@H](C)NC(=O)c1ccccc1N)C(=O)N[C@@H](Cc1ccc(O)c([N+](=O)[O-])c1)C(N)=O` (H-[2Abz]AAGM[Tyr(3-NO2)]-NH2): the Km came to 17.9 µM in test [1], 2.46 µM in test [2], 12.1 µM in test [3] and 8.22 µM in test [4]. Moreover, the kcat in test [1] amounted to 0.0818 s⁻¹; in test [2] it was 0.00917 s⁻¹; in test [3], 0.012 s⁻¹; in test [4] it was 0.0852 s⁻¹.
Consider `C[C@H](NC(=O)[C@H](CO)NC(=O)c1ccccc1N)C(=O)NCC(=O)N[C@@H](Cc1ccc(O)c([N+](=O)[O-])c1)C(N)=O` (H-[2Abz]SAG[Tyr(3-NO2)]-NH2), for which the Michaelis-Menten constant (Km) came out at 28.4 µM in test [1], 3.61 µM in test [2], 20.9 µM in test [3] and 15.2 µM in test [4]. Also, the kcat in test [1] is 0.282 s⁻¹; in test [2] it was 0.0423 s⁻¹; in test [3], 0.0685 s⁻¹; in test [4], 0.461 s⁻¹.
With `C[C@H](NC(=O)[C@H](CC(N)=O)NC(=O)c1ccccc1N)C(=O)N[C@@H](CS)C(=O)N[C@@H](CS)C(=O)N[C@@H](Cc1ccc(O)c([N+](=O)[O-])c1)C(N)=O` (H-[2Abz]NACC[Tyr(3-NO2)]-NH2), the Michaelis-Menten constant (Km) is 8.81 µM in test [1], 3.21 µM in test [2], 13 µM in test [3] and 3.03 µM in test [4]. In addition, the kcat in test [1] was found to be 0.0138 s⁻¹; in test [2] it was 0.00467 s⁻¹; in test [3], 0.0102 s⁻¹; in test [4] it was 0.0372 s⁻¹.
For the molecule `CC(C)C[C@H](NC(=O)[C@@H](NC(=O)CNC(=O)[C@H](C)NC(=O)c1ccccc1N)C(C)C)C(=O)N[C@@H](Cc1ccc(O)c([N+](=O)[O-])c1)C(N)=O` (H-[2Abz]AGVL[Tyr(3-NO2)]-NH2), the Michaelis-Menten constant (Km) is 23.9 µM in test [1], 2.19 µM in test [2], 10.6 µM in test [3] and 10.8 µM in test [4]. Also, the catalytic constant (kcat) in test [1] was 0.06 s⁻¹; in test [2], 0.00567 s⁻¹; in test [3], 0.0105 s⁻¹; in test [4], 0.0553 s⁻¹.
With `NC(=O)[C@H](Cc1ccc(O)c([N+](=O)[O-])c1)NC(=O)[C@H](CS)NC(=O)[C@@H]1CCCN1C(=O)[C@H](CC(=O)O)NC(=O)CNC(=O)c1ccccc1N` (H-[2Abz]GDPC[Tyr(3-NO2)]-NH2), the Km in test [1] was found to be 31.9 µM; in test [2] it was 13.2 µM; in test [3], 41.5 µM; in test [4], 11.5 µM. The kcat in test [1] turned out to be 0.0202 s⁻¹; in test [2], 0.003 s⁻¹; in test [3] it was 0.007 s⁻¹; in test [4], 0.021 s⁻¹.
On to `C[C@@H](O)[C@H](NC(=O)[C@H](CO)NC(=O)c1ccccc1N)C(=O)N1CCC[C@H]1C(=O)N[C@@H](Cc1cnc[nH]1)C(=O)N[C@@H](Cc1ccc(O)c([N+](=O)[O-])c1)C(N)=O` (H-[2Abz]STPH[Tyr(3-NO2)]-NH2), for which the Michaelis-Menten constant (Km) in test [1] was found to be 18.1 µM; in test [2], 17.2 µM; in test [3] it was 42.2 µM; in test [4], 14.8 µM. The kcat worked out at 0.0313 s⁻¹ in test [1], 0.0157 s⁻¹ in test [2], 0.0145 s⁻¹ in test [3] and 0.078 s⁻¹ in test [4].
Take `CC(C)[C@H](NC(=O)[C@H](C)NC(=O)[C@H](C)NC(=O)c1ccccc1N)C(=O)N[C@@H](CC(=O)O)C(=O)N[C@@H](Cc1ccc(O)c([N+](=O)[O-])c1)C(N)=O` (H-[2Abz]AAVD[Tyr(3-NO2)]-NH2): the Km worked out at 31.4 µM in test [1], 18.3 µM in test [2], 21.2 µM in test [3] and 36.9 µM in test [4]. Moreover, the kcat in test [1] was determined as 0.0352 s⁻¹; in test [2], 0.0125 s⁻¹; in test [3] it was 0.0153 s⁻¹; in test [4] it was 0.113 s⁻¹.
Turning to `NC(=O)[C@H](Cc1ccc(O)c([N+](=O)[O-])c1)NC(=O)[C@H](CC(=O)O)NC(=O)[C@H](CS)NC(=O)[C@H](Cc1cnc[nH]1)NC(=O)[C@H](CO)NC(=O)c1ccccc1N` (H-[2Abz]SHCD[Tyr(3-NO2)]-NH2), the Km in test [1] is 26.3 µM; in test [2], 11.4 µM; in test [3], 11.3 µM; in test [4], 9.77 µM. Besides, the kcat in test [1] was 0.0685 s⁻¹; in test [2], 0.0123 s⁻¹; in test [3], 0.0285 s⁻¹; in test [4] it was 0.0783 s⁻¹.
